Assay results: publication PMC12096016 (Protein Science : A Publication of the Protein Society, 2025)
Residue numbers refer to the chain shown, from its start. “Also recorded” adds a separate entry of the source.

Columns and labels:
[1] = molecular target: T1, EntB‐driven EntC reaction (Escherichia coli, UniProt P0ADI4); experiment: Isothermal titration microcalorimetry of the EntC–EntB coupled reaction; assay type: biochemical; conditions: 313 nM EntC, 1293 nM EntB, 0, 250, 500 μM DHB, 30°C
T1 sequence (P0ADI4 1-285): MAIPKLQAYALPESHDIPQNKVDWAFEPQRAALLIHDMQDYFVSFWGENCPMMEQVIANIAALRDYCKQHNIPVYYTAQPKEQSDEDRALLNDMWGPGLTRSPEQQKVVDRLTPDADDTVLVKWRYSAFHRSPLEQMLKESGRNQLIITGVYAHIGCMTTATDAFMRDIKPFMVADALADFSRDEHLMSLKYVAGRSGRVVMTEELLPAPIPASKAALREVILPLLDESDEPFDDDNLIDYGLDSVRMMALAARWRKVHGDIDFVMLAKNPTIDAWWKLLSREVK
Method in brief: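 The sample cell held 313 nM EntC with or without EntB (162–2587 nM). Two injections of 79 μM chorismate were given 10 min apart, stirring at 300 RPM. Integrated heats were corrected for buffer injection and chorismate dilution heats.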

[2] = molecular target: T2, EntB R196A isochorismatase (Escherichia coli, UniProt P0ADI4, R196A); experiment: EntB‐LDH coupled isochorismatase activity assay, EntB R196A; assay type: biochemical
T2 sequence (P0ADI4 1-285 R196A): T1 sequence (P0ADI4 1-285) with R196A
Method in brief: (§1)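 His-tagged EntB (pCA24N, E. coli AG-1, IMAC-purified) at 0.10 μM was preincubated 10 min at RT with 1.50 unit/mL LDH and 350 μM NADH in 50 mM HEPES pH 8.0, 150 mM NaCl, 1 mM TCEP. Substrate was a ~3:2 chorismate:isochorismate mix made with EntC and 5 mM MgCl2 on ice for 20 min, then filtered. It was added at 6.2–73.9 μM, and OD340 loss was followed at 21°C. Test compound was at 0, 100, 250 or 400 μM. Km and Vmax came from Michaelis–Menten fits, and Ki from an Eadie–Hofstee slope replot.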

EntB variant R196A = molecular target: T3, EntB variant R196A (Escherichia coli, UniProt P0ADI4, R196A); experiment: Fluorescence anisotropy binding assay, EntB R196A; conditions: EntB R196A titrated into 2.00 μM 2,3‐DHB; apparent K D not determinable (no saturation)
T3 sequence (P0ADI4 1-285 R196A): T1 sequence (P0ADI4 1-285) with R196A

[3] = molecular target: T4, wild‐type EntB isochorismatase (Escherichia coli, UniProt P0ADI4); experiment: EntB‐LDH coupled isochorismatase activity assay, wild-type EntB; assay type: biochemical; conditions: for Isochorismate apparent K m / V max: 0.1 μM EntB
T4 sequence (P0ADI4 1-285): T1 sequence (P0ADI4 1-285)
Method in brief: as §1

[4] = molecular target: T5, apo‐EntB (wild‐type EntB) (Escherichia coli, UniProt P0ADI4); experiment: Fluorescence anisotropy binding assay, wild-type EntB
T5 sequence (P0ADI4 1-285): T1 sequence (P0ADI4 1-285)
Method in brief: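 The test compound was held at 2 μM and purified protein was titrated in. Buffer was 50 mM HEPES pH 8.0, 150 mM NaCl, 1 mM TCEP, with 10 min preincubation at RT. Anisotropy was read at 21°C (ex 315 nm, em 437 nm, 10 nm slits), G-factor corrected, in triplicate. Apparent KD came from a one-site total-binding fit.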

EntB = conditions: compared with 2,5‐DHB and 3,5‐DHB; ref Khalil & Pawelek, 2009; cited from earlier work

## O=C(O)c1cccc(O)c1O [2,3‐DHB, 2,3‐dihydroxybenzoic acid]
[1]
  effect on heat evolution (integrated reaction heats): suppression of integrated reaction heats; also recorded: heat evolution decreased in a DHB‐dependent manner
[2]
  IC50: 692 µM
EntB variant R196A
  affinity relative to wild‐type EntB: much lower affinity than wild‐type EntB
[3]
  IC50: 360 µM
[3]; 100 μM 2,3‐DHB
  Isochorismate apparent K m: 16.24 ± 1.57 µM
  V max: 5.25 ± 0.17 µM/min
[3]; 250 μM 2,3‐DHB
  Isochorismate apparent K m: 22.12 ± 3.25 µM
  V max: 4.99 ± 0.52 µM/min
[3]; 400 μM 2,3‐DHB
  Isochorismate apparent K m: 32.55 ± 0.23 µM
  V max: 5.33 ± 0.05 µM/min
[3]; Eadie–Hofstee plot, linear fits converge at the ordinate
  mode of inhibition: competitive inhibition
[4]
  Kd: 8.95 µM
EntB
  quenching of EntB intrinsic fluorescence: able to specifically quench EntB fluorescence; also recorded: most strongly quenched
